Laboratory results published in ChEMBL document CHEMBL1140479, “NO donors. Part 16: investigations on structure-activity relationships of organic mononitrates reveal 2-nitrooxyethylammoniumnitrate as a high potent vasodilator” (Bioorg Med Chem Lett, 2007).

Assay: Vasodilatory effect in pig pulmonary artery assessed as inhibition of PGF2-alpha-induced contraction
Assay type: functional, tissue-based, Sus scrofa
Conditions: for pD2: Sus scrofa
How it was run: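 Porcine lungs from slaughterhouse; small pulmonary artery branches cut into rings (2–3 mm long, 1.5–2 mm diameter), tension measured in organ baths. Rings precontracted with PGF2α; test compounds added cumulatively at contraction plateau (up to 1 mM), DMSO as solvent. Endothelium checked by 10 nM bradykinin relaxation; denuded rings by gentle rubbing, pretreated with 0.2 mM L-NAME. Potency expressed as pD2.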

| Compound | EC50 [µM] | pD2 |
| --- | --- | --- |
| O=[N+]([O-])OCC(CO)(CO)CO [PENTAERYTHRITYL MONONITRATE] | 72.5 | 4.14 |
| CC(O[N+](=O)[O-])C(=O)c1ccccc1 (stereo unspecified) | 1.54 | 5.81 |
| O=[N+]([O-])OCCS(=O)(=O)O | 33.5 | 4.48 |
| CC(C)CO[N+](=O)[O-] | 87.7 | 4.01 |
| O=[N+]([O-])OCC(CO[N+](=O)[O-])O[N+](=O)[O-] [NITROGLYCERIN] | 0.0356 | 7.44 |
| CC(C)(CO[N+](=O)[O-])C(=O)O | 14.7 | 4.83 |
| NCCO[N+](=O)[O-] [AMINOETHYL NITRATE] | 0.0315 | 7.5 |
| O=[N+]([O-])OC1COC2C(O)COC12 (stereo unspecified) | 33.2 | 4.48 |
| O=[N+]([O-])OCc1ccccc1 | 0.412 | 6.34 |
| O=C(O)CCO[N+](=O)[O-] | 9.56 | 5.02 |
| COC(=O)CCO[N+](=O)[O-] | 1.03 | 5.99 |
| O=[N+]([O-])O[C@H]1CO[C@H]2[C@@H]1OC[C@H]2O[N+](=O)[O-] [ISOSORBIDE DINITRATE] | 0.424 | 6.37 |
| CCCCO[N+](=O)[O-] | 141 | 3.85 |
